Experimental data reported in ChEMBL document CHEMBL2375244 (J Med Chem, 2013).
Active and inactive are the calls of the source. No cut-off for these calls is given here.

Key:
SK-ES1 = test: Cytotoxicity against human SK-ES-1 cells after 72 hrs by resazurin/resorufin-based fluorescence assay; type: functional, cell-based; conditions: SK-ES1, 72 h
[1] = target: CDK6/cyclin D1 (Homo sapiens) (UniProt P24385+Q00534); test: Inhibition of human CDK6/Cyclin D1 at 0.1 uM incubated for 15 mins prior to substrate addition measured after 90 mins by P33-radiolabeled assay relative to control; type: protein-complex assay
[2] = Cytotoxicity against mouse TM4 cells after 72 hrs by MTT assay; type: functional, cell-based; conditions: TM4, 72 h
In short: (§1)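 Cells kept in RPMI or DMEM with 10% FBS at 37 °C, 5% CO₂ and allowed to attach overnight; 72 h with increasing inhibitor concentrations; then 1 mg/mL MTT for 3 h, DMSO solubilisation, OD read at 540 nm. Testis lines had culture conditions adapted to them. Dose-response in triplicate, 9 concentrations between 0.02 and 100 μM, averaged.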

[3] = target: T1, Cyclin-dependent kinase 5/CDK5 activator 1 (Homo sapiens) (UniProt Q00535+Q15078); test: Inhibition of human CDK5/P35 at 0.1 uM incubated for 15 mins prior to substrate addition measured after 90 mins by P33-radiolabeled assay relative to control; type: protein-complex assay
[4] = target: Cyclin-dependent kinase 5/CDK5 activator 1 (Homo sapiens, UniProt Q00535); test: Inhibition of CDK5/P25 (unknown origin)-mediated phosphorylation of peptide substrate incubated for 15 mins prior to substrate addition measured after 90 mins by P33-radiolabeled assay; type: protein-complex assay
U-266 = test: Cytotoxicity against human U266 cells after 72 hrs by resazurin/resorufin-based fluorescence assay; type: functional, cell-based; conditions: U-266, 72 h
[5] = target: Cyclin-dependent kinase 2 (Homo sapiens) (UniProt P24941); test: Inhibition of CDK2-mediated Rb phosphorylation at Ser 807/811 in human NCI-H929 cells at […] after 24 hrs by immunoblotting analysis; type: cell-based
[6] = target: Cyclin-dependent kinase 2 (Homo sapiens) (UniProt P24941); test: Inhibition of CDK2-mediated Rb phosphorylation at Ser 807/811 in human A673 cells at 0.25 uM after 24 hrs by immunoblotting analysis; type: cell-based
In short: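 Asynchronously growing A-673 cells at ~70% confluence were exposed for 24 h to increasing concentrations, then lysed. 50 μg protein per lane on 10% SDS-PAGE, transferred to nitrocellulose. Phospho-Rb Ser807/811 antibody, with β-actin as loading control, detected with fluorescent secondary antibodies on an infrared scanner.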

[7] = target: CDK4/Cyclin D3 (Homo sapiens) (UniProt P11802+P30281); test: Inhibition of human CDK4/Cyclin D3 at 0.1 uM incubated for 15 mins prior to substrate addition measured after 90 mins by P33-radiolabeled assay relative to control; type: protein-complex assay
[8] = target: Glycogen synthase kinase-3 beta (Homo sapiens, UniProt P49841); test: Inhibition of GSK3beta (unknown origin)-mediated phosphorylation of peptide substrate incubated for 15 mins prior to substrate addition measured after 90 mins by P33-radiolabeled assay
[9] = target: Cyclin-dependent kinase 1/cyclin B1 (Homo sapiens) (UniProt P06493+P14635); test: Inhibition of human CDK1/Cyclin B at 0.1 uM incubated for 15 mins prior to substrate addition measured after 90 mins by P33-radiolabeled assay relative to control; type: protein-complex assay
CDK1/Cyclin A = CDK1/Cyclin A (Homo sapiens, UniProt P06493); test: Inhibition of CDK1/Cyclin A (unknown origin)-mediated phosphorylation of peptide substrate incubated for 15 mins prior to substrate addition measured after 90 mins by P33-radiolabeled assay; type: protein-complex assay
SK-BR-3 = test: Cytotoxicity against human SK-BR-3 cells after 72 hrs by resazurin/resorufin-based fluorescence assay; type: functional, cell-based; conditions: SK-BR-3, 72 h
In short: (§2)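 CellTiter-Blue viability: 1200 cells per well seeded, incubated overnight at 37 °C, 5% CO₂; drugs serially diluted 2:3 in medium, four replicate wells per concentration plus four diluent-only control wells; 72 h exposure; resazurin reduction to resorufin read by fluorescence (579 nm ex/584 nm em). IC50 is the average of three data sets, each using nine concentrations between 0.004 μM and 12.5 μM.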

[10] = target: Cyclin-dependent kinase 4/cyclin D1 (Homo sapiens, UniProt P11802); test: Inhibition of CDK4/Cyclin D1 (unknown origin)-mediated phosphorylation of peptide substrate incubated for 15 mins prior to substrate addition measured after 90 mins by P33-radiolabeled assay; type: protein-complex assay
[11] = target: CDK2/Cyclin A2 (Homo sapiens) (UniProt P24941+P20248); test: Inhibition of human CDK2/Cyclin A at 0.1 uM incubated for 15 mins prior to substrate addition measured after 90 mins by P33-radiolabeled assay relative to control; type: protein-complex assay
[12] = Cytotoxicity against human MDA-MB-436 cells after 72 hrs by resazurin/resorufin-based fluorescence assay; type: functional, cell-based; conditions: MDA-MB-436, 72 h
[13] = Cytotoxicity against mouse GC-2 cells after 72 hrs by MTT assay; type: functional, cell-based; conditions: GC-2, 72 h; in short: as §1
T47D = test: Cytotoxicity against human T47D cells after 72 hrs by resazurin/resorufin-based fluorescence assay; type: functional, cell-based
A673 [14] = test: Induction of apoptosis in human A673 cells assessed as caspase-3 activation after 24 hrs by luminescence assay; type: functional, cell-based; conditions: A673, 24 h
In short: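 Caspase-3/7 activation measured with a Caspase-Glo 3/7 luminescent assay. Cells were plated as for the high-throughput viability assay and exposed for 24 h to serial dilutions. EC50 was obtained from the dose-response.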

[15] = target: T1, Cyclin-dependent kinase 5/CDK5 activator 1 (Homo sapiens); test: Inhibition of human CDK5/P25 at 0.1 uM incubated for 15 mins prior to substrate addition measured after 90 mins by P33-radiolabeled assay relative to control; type: protein-complex assay
[16] = target: CDK2/Cyclin A1 (Homo sapiens) (UniProt P24941+P78396); test: Inhibition of human CDK2/Cyclin A1 at 0.1 uM incubated for 15 mins prior to substrate addition measured after 90 mins by P33-radiolabeled assay relative to control; type: protein-complex assay
A673 [17] = test: Cytotoxicity against human A673 cells after 72 hrs by resazurin/resorufin-based fluorescence assay; type: functional, cell-based; conditions: A673, 72 h
MDA-MB-231 = test: Cytotoxicity against human MDA-MB-231 cells after 72 hrs by resazurin/resorufin-based fluorescence assay; type: functional, cell-based; conditions: MDA-MB-231, 72 h
CDK3/Cyclin E = CDK3/Cyclin E (Homo sapiens, UniProt Q00526); test: Inhibition of CDK3/Cyclin E (unknown origin)-mediated phosphorylation of peptide substrate incubated for 15 mins prior to substrate addition measured after 90 mins by P33-radiolabeled assay; type: protein-complex assay
BT-549 = test: Cytotoxicity against human BT549 cells after 72 hrs by resazurin/resorufin-based fluorescence assay; type: functional, cell-based; conditions: BT-549, 72 h; in short: as §2
MDA-MB-468 = test: Cytotoxicity against human MDA-MB-468 cells after 72 hrs by MTT assay; type: functional, cell-based; conditions: MDA-MB-468, 72 h; in short: as §1
[18] = Cytotoxicity against human RPMI18226 cells after 72 hrs by resazurin/resorufin-based fluorescence assay; type: functional, cell-based; conditions: RPMI18226, 72 h
SK-UT-1 = test: Cytotoxicity against human SK-UT-1 cells after 72 hrs by resazurin/resorufin-based fluorescence assay; type: functional, cell-based; conditions: SK-UT-1, 72 h

T1 sequence (Q00535 whole entry): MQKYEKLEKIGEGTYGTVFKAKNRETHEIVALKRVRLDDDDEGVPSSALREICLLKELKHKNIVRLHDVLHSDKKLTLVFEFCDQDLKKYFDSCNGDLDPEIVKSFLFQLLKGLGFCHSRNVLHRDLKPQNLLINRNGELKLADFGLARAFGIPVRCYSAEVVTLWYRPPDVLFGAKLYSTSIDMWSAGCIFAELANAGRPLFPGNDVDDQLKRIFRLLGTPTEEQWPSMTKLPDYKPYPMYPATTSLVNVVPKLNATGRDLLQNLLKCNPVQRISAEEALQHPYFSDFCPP
T1 sequence (Q15078 99-307 partner limits assumed): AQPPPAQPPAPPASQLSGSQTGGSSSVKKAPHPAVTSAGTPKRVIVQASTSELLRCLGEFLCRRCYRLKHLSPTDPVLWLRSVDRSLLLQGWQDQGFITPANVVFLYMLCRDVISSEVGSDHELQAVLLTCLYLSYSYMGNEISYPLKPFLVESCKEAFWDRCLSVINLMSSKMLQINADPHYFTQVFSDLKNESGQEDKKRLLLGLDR
Sequence of Cyclin-dependent kinase 5/CDK5 activator 1 (Q00535 whole entry): as the sequence (Q00535 whole entry) above
Sequence of Cyclin-dependent kinase 5/CDK5 activator 1 (Q15078 whole entry, further chain): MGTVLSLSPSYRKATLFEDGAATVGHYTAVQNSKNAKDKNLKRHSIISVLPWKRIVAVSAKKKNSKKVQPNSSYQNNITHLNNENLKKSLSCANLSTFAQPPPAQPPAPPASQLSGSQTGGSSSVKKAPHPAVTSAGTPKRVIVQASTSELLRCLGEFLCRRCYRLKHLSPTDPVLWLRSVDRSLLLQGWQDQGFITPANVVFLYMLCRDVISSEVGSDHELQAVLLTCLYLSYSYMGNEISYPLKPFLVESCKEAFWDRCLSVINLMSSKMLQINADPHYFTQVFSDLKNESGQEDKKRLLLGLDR
Sequence of CDK3/Cyclin E (P24864 whole entry): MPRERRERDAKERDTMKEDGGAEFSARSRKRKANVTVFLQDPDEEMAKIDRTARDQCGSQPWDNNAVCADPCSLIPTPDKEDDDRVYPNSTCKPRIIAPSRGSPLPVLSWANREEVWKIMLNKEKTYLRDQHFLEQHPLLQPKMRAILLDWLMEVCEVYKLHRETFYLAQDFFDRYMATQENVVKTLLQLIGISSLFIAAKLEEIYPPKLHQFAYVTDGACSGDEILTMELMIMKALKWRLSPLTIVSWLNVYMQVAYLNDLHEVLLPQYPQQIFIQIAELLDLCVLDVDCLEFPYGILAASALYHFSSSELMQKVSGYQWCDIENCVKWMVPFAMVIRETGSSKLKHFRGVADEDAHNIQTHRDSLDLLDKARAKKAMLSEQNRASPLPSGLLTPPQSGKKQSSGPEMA
Sequence of CDK3/Cyclin E (Q00526 whole entry): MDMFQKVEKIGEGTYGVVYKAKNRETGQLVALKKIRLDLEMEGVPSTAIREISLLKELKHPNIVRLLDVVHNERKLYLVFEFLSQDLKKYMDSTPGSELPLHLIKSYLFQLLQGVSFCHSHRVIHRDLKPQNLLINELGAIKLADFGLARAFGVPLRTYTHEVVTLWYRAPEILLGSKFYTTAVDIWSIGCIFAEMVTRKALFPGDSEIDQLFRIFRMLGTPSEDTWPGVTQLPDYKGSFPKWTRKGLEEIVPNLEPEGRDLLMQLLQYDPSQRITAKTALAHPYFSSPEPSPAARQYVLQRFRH
Sequence of Cyclin-dependent kinase 4/cyclin D1 (P11802 whole entry): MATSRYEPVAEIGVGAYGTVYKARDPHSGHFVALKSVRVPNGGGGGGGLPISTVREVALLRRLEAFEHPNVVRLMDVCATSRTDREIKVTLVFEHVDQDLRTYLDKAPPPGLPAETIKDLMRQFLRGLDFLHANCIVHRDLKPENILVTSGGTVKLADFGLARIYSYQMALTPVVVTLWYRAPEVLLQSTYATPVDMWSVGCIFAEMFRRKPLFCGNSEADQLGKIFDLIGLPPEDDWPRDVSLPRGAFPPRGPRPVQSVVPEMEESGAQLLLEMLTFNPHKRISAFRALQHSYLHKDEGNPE
Sequence of Cyclin-dependent kinase 4/cyclin D1 (P24385 whole entry, further chain): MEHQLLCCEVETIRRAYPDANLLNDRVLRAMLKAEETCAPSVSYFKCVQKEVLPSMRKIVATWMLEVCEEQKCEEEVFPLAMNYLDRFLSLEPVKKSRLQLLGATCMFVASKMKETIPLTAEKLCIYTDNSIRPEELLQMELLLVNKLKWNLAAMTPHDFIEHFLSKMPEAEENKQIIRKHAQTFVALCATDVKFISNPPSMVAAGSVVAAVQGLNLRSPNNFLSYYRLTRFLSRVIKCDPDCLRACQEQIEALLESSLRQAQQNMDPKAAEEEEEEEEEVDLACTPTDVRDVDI
Sequence of Glycogen synthase kinase-3 beta (P49841 whole entry): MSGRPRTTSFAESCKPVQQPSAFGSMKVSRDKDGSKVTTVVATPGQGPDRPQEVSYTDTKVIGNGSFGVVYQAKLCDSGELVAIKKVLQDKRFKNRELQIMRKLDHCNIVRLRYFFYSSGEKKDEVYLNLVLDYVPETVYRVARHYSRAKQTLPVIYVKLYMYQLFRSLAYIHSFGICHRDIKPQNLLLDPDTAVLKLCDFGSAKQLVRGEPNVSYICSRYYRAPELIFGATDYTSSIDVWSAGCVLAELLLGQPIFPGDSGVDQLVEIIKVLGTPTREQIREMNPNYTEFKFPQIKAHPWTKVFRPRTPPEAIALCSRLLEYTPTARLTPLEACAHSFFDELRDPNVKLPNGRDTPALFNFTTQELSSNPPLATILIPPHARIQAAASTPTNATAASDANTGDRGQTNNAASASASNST
Sequence of Cyclin-dependent kinase 1/cyclin B1 (Homo sapiens) (P06493 whole entry, looked up): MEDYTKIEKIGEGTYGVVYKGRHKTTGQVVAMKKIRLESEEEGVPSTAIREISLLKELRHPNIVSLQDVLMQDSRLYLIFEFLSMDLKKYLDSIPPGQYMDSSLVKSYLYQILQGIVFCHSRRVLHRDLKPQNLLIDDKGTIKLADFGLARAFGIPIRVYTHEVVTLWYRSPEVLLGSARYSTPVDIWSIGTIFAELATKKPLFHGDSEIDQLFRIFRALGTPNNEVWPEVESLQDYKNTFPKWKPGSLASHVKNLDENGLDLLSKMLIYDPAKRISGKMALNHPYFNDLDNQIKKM
Sequence of Cyclin-dependent kinase 1/cyclin B1 (Homo sapiens) (P14635 whole entry, looked up): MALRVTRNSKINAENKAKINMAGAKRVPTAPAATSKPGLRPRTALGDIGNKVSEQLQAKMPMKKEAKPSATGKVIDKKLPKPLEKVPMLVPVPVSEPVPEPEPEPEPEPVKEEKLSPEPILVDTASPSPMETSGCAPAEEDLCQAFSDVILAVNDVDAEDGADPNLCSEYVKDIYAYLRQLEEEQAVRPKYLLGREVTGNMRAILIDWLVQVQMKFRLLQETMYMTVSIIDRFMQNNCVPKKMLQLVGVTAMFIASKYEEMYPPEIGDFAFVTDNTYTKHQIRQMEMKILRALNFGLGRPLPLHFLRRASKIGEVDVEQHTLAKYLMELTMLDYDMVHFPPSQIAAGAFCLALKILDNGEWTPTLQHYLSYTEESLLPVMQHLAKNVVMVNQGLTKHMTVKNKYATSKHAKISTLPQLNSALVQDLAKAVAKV
Sequence of CDK1/Cyclin A (P06493 whole entry): as the sequence (P06493 whole entry, looked up) above
Sequence of CDK1/Cyclin A (P20248 whole entry, further chain): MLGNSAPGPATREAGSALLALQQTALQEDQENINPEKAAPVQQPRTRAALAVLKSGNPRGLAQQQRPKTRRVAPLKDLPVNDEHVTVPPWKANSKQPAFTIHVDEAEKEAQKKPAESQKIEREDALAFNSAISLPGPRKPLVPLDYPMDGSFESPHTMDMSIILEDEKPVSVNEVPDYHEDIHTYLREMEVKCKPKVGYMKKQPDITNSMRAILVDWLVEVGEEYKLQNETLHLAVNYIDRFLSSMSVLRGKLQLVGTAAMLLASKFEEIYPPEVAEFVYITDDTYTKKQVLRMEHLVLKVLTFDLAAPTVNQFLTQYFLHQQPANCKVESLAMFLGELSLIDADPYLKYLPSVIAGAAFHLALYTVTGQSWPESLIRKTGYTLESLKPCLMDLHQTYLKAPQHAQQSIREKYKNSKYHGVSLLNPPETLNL

## Nc1nc(Nc2ccc(S(N)(=O)=O)cc2)sc1C(=O)c1ccccc1[N+](=O)[O-]
SK-ES1
  IC50: 0.56 µM
[1]
  inhibition: 80%
[2]
  IC50: 16 µM
[3]
  inhibition: 90%
[4]
  IC50: 0.0015 µM
U-266
  IC50: 1.8 µM
[5]
  inhibition: Active
[6]
  inhibition: Active
[7]
  inhibition: 80%
[8]
  IC50: 0.107 µM
[9]
  inhibition: 90%
CDK1/Cyclin A
  IC50: 0.0076 µM
SK-BR-3
  IC50: 0.49 µM
[10]
  IC50: 0.004 µM
[11]
  inhibition: 90%
[12]
  IC50: 2 µM
[13]
  IC50: 9 µM
T47D
  IC50: 0.5 µM
A673 [14]
  EC50: 0.41 µM
[15]
  inhibition: 90%
[16]
  inhibition: 90%
A673 [17]
  IC50: 0.27 µM
MDA-MB-231
  IC50: 1.5 µM
CDK3/Cyclin E
  IC50: 0.038 µM
BT-549
  IC50: > 10 µM
MDA-MB-468
  IC50: 0.3 µM
[18]
  IC50: > 10 µM
SK-UT-1
  IC50: 1.4 µM
